Assay results reported in ChEMBL document CHEMBL1139111, “Structure-activity relationship studies on quorum sensing ComX(RO-E-2) pheromone” (Bioorg Med Chem Lett, 2007).
*1 amine or outer side, *2 acyl side, *3 side chain or, on linkers, in order; H or OH if unused. Where a SMILES comes first, the peptide text is derived from it. [ ]: non-standard residue; d: D form. X1 = CC(C)=CCC/C(C)=C\C[C@@]12c3ccccc3N[C@@H]1N([*:1])C[C@@H]2C(=O)[*:2]

Columns and labels:
Bacillus subtilis = experiment: Activity at beta-galactosidase in Bacillus subtilis relative to ComXRO-E-2; set-up: concentration or dose not given beside the values
Procedure, shortened: (§1)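 B. subtilis tester strain carrying an srfA-lacZ fusion that responds to added pheromone. Overnight culture diluted 100-fold, added to sample solution, incubated 37 °C, 5 h, 150 rpm. β-Galactosidase measured with o-nitrophenyl-β-D-galactopyranoside at 30 °C, read at 420 nm. Analogs tested at concentrations up to 300 nM.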

[1] = Activity at beta-galactosidase in Bacillus subtilis; procedure, shortened: as §1

Row | SMILES | Activity (Bacillus subtilis) [%] | EC50 [1] [µM]
1 | CC[C@H](C)[C@H](N)C(=O)N[C@@H](Cc1ccccc1)C(=O)N1C[C@H](C(=O)N[C@@H](CCC(=O)O)C(=O)O)[C@]2(C/C=C(/C)CCC=C(C)C)c3ccccc3N[C@H]12 | 80 | 0.02
2 | CC[C@H](C)[C@H](NC(=O)[C@@H](C)N)C(=O)N[C@@H](Cc1ccccc1)C(=O)N1C[C@H](C(=O)N[C@@H](CCC(=O)O)C(=O)N[C@@H](CCC(N)=O)C(=O)O)[C@]2(C/C=C(/C)CCC=C(C)C)c3ccccc3N[C@H]12 | 100 | 0.003
3 | CC(C)=CCC/C(C)=C\C[C@@]12c3ccccc3N[C@@H]1NC[C@@H]2C(=O)N[C@@H](CCC(=O)O)C(=O)N[C@@H](CCC(N)=O)C(=O)O | 15 | > 0.3
4 | CC[C@H](C)[C@H](N)C(=O)N[C@@H](Cc1ccccc1)C(=O)N1C[C@H](C(=O)O)[C@]2(C/C=C(/C)CCC=C(C)C)c3ccccc3N[C@H]12 | 55 | 0.16
5 | CC(C)=CCC/C(C)=C\C[C@@]12c3ccccc3N[C@@H]1N(C(=O)[C@@H](N)Cc1ccccc1)C[C@@H]2C(=O)N[C@@H](CCC(=O)O)C(=O)N[C@@H](CCC(N)=O)C(=O)O | 70 | 0.008
6 | CC(C)=CCC/C(C)=C\C[C@@]12c3ccccc3N[C@@H]1N(C(=O)[C@@H](N)Cc1ccccc1)C[C@@H]2C(=O)N[C@@H](CCC(=O)O)C(=O)O | 60 | 0.02
7 | CC[C@H](C)[C@H](NC(=O)CN)C(=O)N[C@@H](Cc1ccccc1)C(=O)N1C[C@H](C(=O)O)[C@]2(C/C=C(/C)CCC=C(C)C)c3ccccc3N[C@H]12 | 60 | 0.13
8 | CC[C@H](C)[C@H](NC(=O)CNC(=O)[C@H](C)N)C(=O)N[C@@H](Cc1ccccc1)C(=O)N1C[C@H](C(=O)N[C@@H](CCC(=O)O)C(=O)N[C@@H](CCC(N)=O)C(=O)O)[C@]2(C/C=C(/C)CCC=C(C)C)c3ccccc3N[C@H]12 (H-AGIF[X1]EQ-OH) | 100 | 0.001
9 | CC(C)=CCC/C(C)=C\C[C@@]12c3ccccc3N[C@@H]1N(C(=O)[C@H](Cc1ccccc1)NC(=O)[C@H](C)NC(=O)CN)C[C@@H]2C(=O)N[C@@H](CCC(=O)O)C(=O)N[C@@H](CCC(N)=O)C(=O)O (H-GAF[X1]EQ-OH) | 95 | 0.01
10 | CC[C@H](C)[C@H](NC(=O)CN)C(=O)N[C@@H](C)C(=O)N1C[C@H](C(=O)N[C@@H](CCC(=O)O)C(=O)N[C@@H](CCC(N)=O)C(=O)O)[C@]2(C/C=C(/C)CCC=C(C)C)c3ccccc3N[C@H]12 (H-GIA[X1]EQ-OH) | 90 | 0.02
11 | CC[C@H](C)[C@H](NC(=O)CN)C(=O)N[C@@H](Cc1ccccc1)C(=O)N1C[C@H](C(=O)N[C@@H](C)C(=O)N[C@@H](CCC(N)=O)C(=O)O)[C@]2(C/C=C(/C)CCC=C(C)C)c3ccccc3N[C@H]12 (H-GIF[X1]AQ-OH) | 100 | 0.003
12 | CC[C@H](C)[C@H](NC(=O)CN)C(=O)N[C@@H](Cc1ccccc1)C(=O)N1C[C@H](C(=O)N[C@@H](CCC(=O)O)C(=O)O)[C@]2(C/C=C(/C)CCC=C(C)C)c3ccccc3N[C@H]12 (H-GIF[X1]E-OH) | 80 | 0.02
13 | CC[C@H](C)[C@H](NC(=O)CN)C(=O)N[C@@H](Cc1ccccc1)C(=O)N1C[C@H](C(=O)N[C@@H](CCC(=O)O)C(=O)N[C@@H](C)C(=O)O)[C@]2(C/C=C(/C)CCC=C(C)C)c3ccccc3N[C@H]12 (H-GIF[X1]EA-OH) | 95 | 0.02
14 | CC[C@H](C)[C@H](NC(=O)CN)C(=O)N[C@@H](Cc1ccccc1)C(=O)N1C[C@H](C(=O)N[C@@H](CCC(=O)O)C(=O)N[C@@H](CCC(N)=O)C(=O)O)[C@]2(C/C=C(/C)CCC=C(C)C)c3ccccc3N[C@H]12 (H-GIF[X1]EQ-OH) | 100 | 0.001
15 | CC[C@H](C)[C@H](N)C(=O)N[C@@H](Cc1ccccc1)C(=O)N1C[C@H](C(=O)N[C@@H](CCC(=O)O)C(=O)N[C@@H](CCC(N)=O)C(=O)O)[C@]2(C/C=C(/C)CCC=C(C)C)c3ccccc3N[C@H]12 (H-IF[X1]EQ-OH) | 100 | 0.006
